Entries after “also recorded” stand apart in the source; their conditions may differ. Where two headings read alike, the source gives them in different places.
Legend:
T. cruzi amastigotes = experiment: Intracellular T. cruzi amastigote assay in Vero cells; assay type: cell-based, Trypanosoma cruzi; details: for EC50: Trypanosoma cruzi, Vero; for Tc pEC50: T. cruzi amastigote cultures in Vero cells, mean of three or more EC50 determinations ± standard deviation
Outline: (§1)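 Intracellular T. cruzi amastigotes cultured in Vero host cells, with the host Vero cells read in parallel. pEC50 is the mean of independent EC50 determinations: three or more ± standard deviation, or for some compounds two ± range.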

TcCYP51 = TcCYP51 (Trypanosoma cruzi, UniProt Q7Z1V1); experiment: TcCYP51 counter-screen; assay type: biochemical, T. cruzi; details: for TcCYP51 inhibition: result in words
Vero cells = experiment: Host Vero cell toxicity counter-read of the amastigote assay; assay type: cell-based
Outline: as §1

T. cruzi = T. cruzi cytostatic/cytocidal assay; assay type: cell-based, Trypanosoma cruzi; details: cytocidal versus cytostatic behaviour
[1] = Intrinsic clearance in mouse liver microsomes; assay type: in vitro ADME; details: result in words
[2] = host Vero cells, mean of three or more EC50 determinations ± standard deviation

TcCYP51, sequence (Q7Z1V1 whole entry): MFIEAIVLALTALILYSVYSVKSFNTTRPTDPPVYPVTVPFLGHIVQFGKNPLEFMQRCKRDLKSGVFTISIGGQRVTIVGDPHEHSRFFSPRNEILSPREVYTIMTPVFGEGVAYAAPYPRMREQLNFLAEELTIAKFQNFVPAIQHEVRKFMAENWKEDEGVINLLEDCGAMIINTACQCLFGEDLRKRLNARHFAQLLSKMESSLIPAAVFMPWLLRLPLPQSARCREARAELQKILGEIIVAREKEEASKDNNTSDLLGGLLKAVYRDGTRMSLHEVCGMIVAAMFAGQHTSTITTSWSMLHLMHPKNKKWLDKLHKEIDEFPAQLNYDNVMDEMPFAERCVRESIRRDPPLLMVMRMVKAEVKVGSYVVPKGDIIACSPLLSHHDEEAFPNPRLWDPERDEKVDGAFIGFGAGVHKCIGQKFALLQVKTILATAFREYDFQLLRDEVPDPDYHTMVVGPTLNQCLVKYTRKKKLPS

Row | SMILES | Cytocidal (T. cruzi) | TcCYP51 inhibition (TcCYP51) | EC50 (T. cruzi amastigotes; read-out: Tc pEC50 (converted)) [µM] | other results
1 | COc1cc(OC)cc(C(=O)Nc2ccc(Nc3nc(C)cc(N(C)C)n3)cc2)c1 [Compound 1] | cytocidal behavior | – | – | EC50 (T. cruzi amastigotes; read-out: pEC50 against T. cruzi parasites (converted)): 0.126 µM; EC50 (TcCYP51): > 10 µM; Vero pEC50 (Vero cells; Table 2: host Vero cells, mean of two EC50 determinations ± range (1, 4b: ± standard deviation from > 2 determinations)): 5.2 ± 0.3; stability in mouse liver microsomes (MLM) [1]: stable
2 | COc1cc(Nc2nc(C)cc(N(C)C)n2)ccc1F [Compound 4d] | cytocidal | did not inhibit TcCYP51 | – | Tc pEC50 (T. cruzi amastigotes): 6.4 ± 0.3; Vero pEC50 (Vero cells; [2]): 4.5 ± 0.1
3 | Cc1cc(N(C)C)nc(Nc2ccc(C(=O)N3CCCCC3)cc2)n1 [Compound 5a] | – | – | 2 | toxicity against the host cells (Vero cells; at the top concentration tested (50 μM)): no toxicity
4 | Cc1cc(N(C)C)nc(NCc2ccccc2)n1 [Compound 6a] | cytocidal | did not inhibit TcCYP51 | 3.16 | Tc pEC50 (T. cruzi amastigotes): 5.5 ± 0.3; Vero pEC50 (Vero cells; [2]): < 4.3
5 | Cc1cc(N(C)C)nc(NC2CCN(C(=O)Cc3ccc(F)cc3F)CC2)n1 [Compound 6e] | – | – | 3.16 | –
6 | COc1cc(OC)cc(C(=O)N[C@H]2CC[C@H](Nc3nc(C)cc(N(C)C)n3)CC2)c1 [Compound 8b] | cytocidal | no activity versus TcCYP51 | – | –
7 | COc1cc(Nc2nc(C)cc(N3CCCC3)n2)ccc1F [Compound 13b] | – | – | 0.316 | –
8 | COc1cc(Nc2cc(C)nc(NCc3ccccc3)n2)ccc1F [Compound 17c] | cytostatic behavior; also recorded: no longer cytocidal | – | 0.0794 | –
9 | COc1cc(Nc2nc(C(C)C)cc(N(C)C)n2)ccc1F [Compound 18c] | – | – | 2 | –
10 | COc1cc(Nc2nc(C(=O)N3CCCC3)cc(N(C)C)n2)ccc1F [Compound 18e] | – | – | 31.6 | –

— publication PMC6970618 (Bioorganic & medicinal chemistry letters, 2018)
